# The full list was thinned out, with hits kept by preference.
# Myeloid diff 2: induction of myeloid progenitor differentiation, primary screen, cell-based, flow cytometry, MLPCN library. calls only at 10 µM. ER-HoxA9 myeloid progenitors, lysozyme-GFP differentiation. hit rate 1% among 360,000;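 active = normalized GFP-positive differentiation at or above the plate's own cutoff, the solvent-only control mean plus 3 SD; inconclusive = no clear call, values can overlap the other calls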;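 also: cells exposed to compound for four days before flow analysis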
# ABCB6 inh MLPCN: ABCB6 transporter inhibitors, primary screen, K562-ABCB6 cells, flow cytometry, MLPCN library. ATP-binding cassette sub-family B member 6 (Homo sapiens), Q9NP58. K562-ABCB6 porphyrin accumulation, 1 h; stronger effect = lower value. fluorescence ratio to DMSO, % at 10 µM. hit rate 0.19% among 360,000. AID 602162, 2011;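 active = fluorescence ratio to DMSO below 75%, the collection mean minus 3 SD; inconclusive = too few cells collected in the well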;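 also: signal is porphyrin accumulated inside mitochondria; lower ratio means ABCB6 inhibition with less porphyrin fluorescence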
# Target sequence (Q9NP58 whole entry, looked up): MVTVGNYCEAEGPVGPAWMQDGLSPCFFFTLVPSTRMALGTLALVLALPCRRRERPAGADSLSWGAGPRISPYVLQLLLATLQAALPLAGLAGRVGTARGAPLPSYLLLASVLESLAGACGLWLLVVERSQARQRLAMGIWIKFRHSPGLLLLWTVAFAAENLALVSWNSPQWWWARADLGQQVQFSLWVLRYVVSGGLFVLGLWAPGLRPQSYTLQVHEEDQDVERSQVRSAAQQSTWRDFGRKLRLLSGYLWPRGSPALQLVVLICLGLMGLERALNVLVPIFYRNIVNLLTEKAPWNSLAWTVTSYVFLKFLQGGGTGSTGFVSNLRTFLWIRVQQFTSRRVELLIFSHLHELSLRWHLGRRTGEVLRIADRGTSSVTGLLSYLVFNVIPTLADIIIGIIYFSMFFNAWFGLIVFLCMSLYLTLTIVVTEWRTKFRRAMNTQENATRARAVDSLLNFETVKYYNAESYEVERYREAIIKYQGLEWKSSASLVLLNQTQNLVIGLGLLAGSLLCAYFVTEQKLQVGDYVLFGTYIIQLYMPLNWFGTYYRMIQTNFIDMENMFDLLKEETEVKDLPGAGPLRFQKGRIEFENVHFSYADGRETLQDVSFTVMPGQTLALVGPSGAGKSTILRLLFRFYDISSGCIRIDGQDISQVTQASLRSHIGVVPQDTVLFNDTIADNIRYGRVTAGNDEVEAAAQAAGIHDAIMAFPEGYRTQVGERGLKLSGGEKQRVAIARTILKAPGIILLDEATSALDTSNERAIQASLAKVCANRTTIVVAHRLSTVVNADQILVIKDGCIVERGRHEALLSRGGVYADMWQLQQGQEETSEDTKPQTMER
# Xi reactivation: activators of inactive X chromosome reactivation, primary screen, imaging, XiGFP fibroblasts, GFP high-content imaging, set 2; hit rate 0.055% among 360,000; activation, % at 7.58 µM; XiGFP mouse fibroblasts, % GFP-positive cells imaging, 3 d; cells co-treated with 5-aza-dC sensitizer; scaled so ellipticine positive control = 100%; AID 743238, 2013;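 active = mean normalized replicate activation at least 10% and every replicate at or above 10%; inconclusive = only one of the two criteria met; inactive = mean below 10% and not all replicates reach 10%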
#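 System: 68-5-11 XiGFP fibroblast line | Buffer or medium: DMEM containing 5-aza-dC | Compound: Single point | Times: Compounds 3 days, fix/stain 15 min at room temperature | Benchmarks: Positive control ellipticine, 6 µM final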
# Numbers stand for hits; - = inactive; ? = inconclusive; . = no result shown; + = active, no number.
SMILES,Myeloid diff 2,ABCB6 inh MLPCN,Xi reactivation
CCN(CC)CCNC(=O)c1ccc(NC(=O)Cc2ccccc2F)cc1,-,-,-
Cc1nnc(-c2cccc(Br)c2)c2cn(-c3ccc(Br)cc3)nc12,-,-,.
CCOC(=O)C1=C(Cc2ccc(F)cc2)C(=O)c2ccccc2C1=O,+,-,.
C[C@H]1CCCCO[C@@H](CN(C)S(=O)(=O)c2ccccc2)[C@@H](C)CN([C@@H](C)CO)C(=O)c2cc(NS(=O)(=O)c3cn(C)cn3)ccc2O1,.,.,-
COCC(=O)Nc1ccc2c(c1)OC[C@@H](C)N(Cc1cccnc1)C[C@@H](C)[C@H](OC)CN(C)C2=O,.,.,-
CC1CC(NC(=O)c2c(O)nc3ccccn3c2=O)CC(C)(C)C1 (stereo not given),.,-,-
COCC(=O)Nc1ccc2c(c1)C(=O)N(C)[C@@H]1CC[C@H](CC(=O)NCCc3ccncc3)O[C@@H]1CO2,.,.,-
CC1Nc2ccc(C(=O)NC3CCCCC3)cc2NC1=O (stereo not given),+,-,-
CCCCCN1CC(=O)N2C(C)c3[nH]c4ccccc4c3C[C@H]2C1=O (stereo not given in full),+,-,-
O=C1c2ccccc2C(=O)c2c(/C=C/N3CCCCC3)ccnc21,+,-,-
CCCC(=O)N1CCC2(CC1)CN[C@@H](CO)c1c2c2ccc(OC)cc2n1C,.,.,-
N#C/C(=C\c1ccc(N2CCCCC2)o1)C(N)=O,-,-,-
O=C(Nc1ccc(Cl)cc1)Nc1ccon1,-,-,-
COc1ccc(CCN2C(=O)CC(NNc3ccc([N+](=O)[O-])cc3)C2=O)cc1OC (stereo not given),+,-,-
Cc1cc(/C=N\NC(=O)CC(=O)NC2CCCCC2)c(C)n1-c1ccc(Cl)c(Cl)c1,+,-,.
Cc1nc(C)c(C(=O)OCC(=O)Nc2ccccc2)s1,-,-,-
COC(=O)c1oc2ccc(OC)cc2c1N,+,-,.
CN1C(=O)c2cccc3c(Cl)ccc(c23)C1=O,-,-,.
COc1ccc(N)cc1-n1c(C)ccc1C,+,-,-
CS(=O)(=O)N1CCC(C(=O)Nc2ccccc2Cl)CC1,-,-,-
O=C(Nc1ccc(F)cc1)N1CCCCN2[C@@H](CO)[C@@H](c3ccc(C#Cc4ccccn4)cc3)[C@@H]2C1,.,.,-
CC(=O)Nc1ccccc1OCC(=O)N(Cc1ccccc1)C(C)C,+,-,-
C[C@@H]1CN([C@@H](C)CO)C(=O)c2cc(NC(=O)c3ccncc3)ccc2O[C@@H](C)CCCCO[C@@H]1CN(C)S(=O)(=O)c1ccc(F)cc1,.,.,-
C[C@@H]1CCCCO[C@H](CN(C)S(C)(=O)=O)[C@H](C)CN([C@@H](C)CO)C(=O)c2cc(NC(=O)Nc3ccccc3)ccc2O1,.,.,-
CSC1=NC(C)(C)C=C(/C=C/c2ccc(Cl)cc2Cl)N1,+,-,-
SMILES,Myeloid diff 2,ABCB6 inh MLPCN,Xi reactivation
CCCC#Cc1cnc2c(c1)C(=O)N([C@H](C)CO)C[C@H](C)[C@H](CN(C)Cc1ccccc1)O2,.,.,-
CCCNC(=O)N(C)C[C@H]1Oc2ncc(-c3ccc(OC)cc3)cc2C(=O)N([C@@H](C)CO)C[C@H]1C,.,.,-
O=C(C[C@H]1CC[C@H]2[C@@H](COC[C@H](O)CN2Cc2cocn2)O1)NCc1cccc(F)c1,.,.,-
CCOc1ccc2nc(NCCNC(=O)CC)c(C#N)cc2c1,+,-,.
CN1CCN(C(=O)C[C@@H]2CC[C@@H](NS(=O)(=O)c3cccc(F)c3)[C@@H](CO)O2)CC1,.,.,-
CCN1CCN(CC(=O)Nc2cc3c(cc2C(C)=O)OCO3)CC1,-,-,-
COc1ccc(S(=O)(=O)N(C)C[C@@H]2Oc3cc(C#CC4CCCCC4)ccc3S(=O)(=O)N([C@H](C)CO)C[C@@H]2C)cc1,.,.,-
FC(F)(F)c1cccc(Nc2cc(-c3ccccc3)nc3ncnn23)c1,-,-,-
CS(=O)(=O)N1CCc2cc(-c3csc(NC(=O)C(c4ccccc4)c4ccccc4)n3)ccc21,-,-,.
CCC(=O)NCCNc1nc2cc(C)c(C)cc2cc1C#N,-,-,.
CC12Cc3ccc4ccccc4c3C=C1C[N+](C)(C)C2 (stereo not given),-,-,.
CCCCN(C)C(=O)c1cccc(OC2CCN(CC(C)(C)C)CC2)c1,-,-,-
Cc1ccc(S(=O)(=O)N2CCN(C(=O)C3CCN(c4ncnc5sc(C)c(C)c45)CC3)CC2)c(C)c1,-,64,-
CSc1ccccc1NC(=O)COC(=O)CCC(=O)c1ccc(F)cc1,-,-,-
COC(=O)c1ccccc1NC(=O)c1cc2nc(C3CC3)cc(C(F)(F)F)n2n1,-,-,.
C[C@@H]1CN([C@H](C)CO)C(=O)c2ccccc2-c2ccccc2CO[C@H]1CN(C)C(=O)Nc1ccc(-c2ccccc2)cc1,.,.,-
COC(=O)/C=C1/S/C(=N/NC(=O)c2ccccc2OC)NC1=O,+,-,-
C[C@H]1CN([C@@H](C)CO)C(=O)c2ccccc2-c2ccccc2CO[C@H]1CN(C)Cc1ccc(C(F)(F)F)cc1,.,.,-
O=C(Nc1ccc2c(c1)nc1n2CCN(C2CCCCC2)C1)c1ccco1,-,-,-
CCSC1=NC(C)(C)C=C(/C=C/c2ccc(Cl)cc2Cl)N1,-,-,.
CN1CCc2c(sc(NC(=O)c3ccc(S(=O)(=O)N4CCCC4)cc3)c2C(N)=O)C1,-,-,-
Cc1ccc(O)c(N=Nc2ccc(S(=O)(=O)N3CCCC3)cc2)c1,-,-,61
Nc1ccccc1Nc1cc(-c2ccccc2)[nH]n1,+,-,?
O=C(NCCc1ccccn1)c1c(-c2ccsc2)sc2ccccc12,+,-,-
O=C(Nc1cccnc1)c1cccc(S(=O)(=O)N2CCc3ccccc32)c1,-,-,-
SMILES,Myeloid diff 2,ABCB6 inh MLPCN,Xi reactivation
Cc1sc2ncnc(N3CCN(S(=O)(=O)c4ccc(C(C)(C)C)cc4)CC3)c2c1C,-,-,-
CCCNC(=O)c1ccc2c(=O)c(O)c(-c3ccsc3)[nH]c2c1,+,-,.
Cc1ccc(Nc2c(-c3ccco3)nc3ccccn23)cc1,-,-,-
C[C@@H]1CCCCO[C@H](CN(C)C(=O)c2ccncc2)[C@H](C)CN([C@H](C)CO)C(=O)c2cc(N(C)C)ccc2O1,.,.,-
CCN(CC)C(=O)Cn1c(=O)c2ccccc2n2c(=S)sc(-c3cccc(C)c3)c12,+,-,-
Cc1ccc2nc(-c3ccc4c(c3)OCCO4)cn2c1,.,-,-
CCOc1ccc(C(=O)O[C@H]2[C@H](Cc3ccccc3)NS(=O)(=O)[C@H]3C[C@@H]4C=C[C@]23O4)cc1,+,-,-
CCN(C[C@H]1N[C@@](Cc2ccccc2)(C(=O)OC)[C@H]2C(=O)N(Cc3ccccc3)C(=O)[C@@H]12)C(=O)Nc1ccc(C)cc1,-,-,-
C[C@H](CO)N1C[C@H](C)[C@H](CN(C)C(=O)CN(C)C)Oc2ncc(C#Cc3ccccc3)cc2C1=O,.,.,-
CC(=O)N1N=C(c2ccco2)CC1c1cc2cc(C)ccc2nc1Cl (stereo not given),+,-,-
Cc1sc2nc(COC(=O)c3ccc(N4CCCC4)c([N+](=O)[O-])c3)[nH]c(=O)c2c1C,+,-,-
Cc1ccc(F)c(S(=O)(=O)NC(=O)C2(C)CCN2C(=O)C2(c3ccc(Cl)cc3)CCC2)c1 (stereo not given),-,-,-

# Assay outcomes from PubChem BioAssay.
